Laboratory results as given in ChEMBL document CHEMBL5338743, “Identification of a Selective SCoR2 Inhibitor That Protects Against Acute Kidney Injury” (J Med Chem, 2023).
Calls of active or inactive are those of the source. The calls are words filed in the database; no cut-off is given here.

Legend:
[1] = system: Mus musculus; assay: In vivo inhibition of SCoR2 in C57BL/6J mouse assessed as reduction in SNO-CoA metabolic activity in brain at 120 mg/kg body weight, ip administered as single dose into abdomen measured after 18 hrs; type: functional, organism-based
Method in brief: (§1)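 Single i.p. injection into the mouse abdomen, DMSO vehicle; organs collected 18 h later. Tissues homogenized in 50 mM phosphate pH 7.0, 150 mM NaCl, EDTA/DTPA, then clarified; lysate started reactions with 200 μM SNO-CoA and 100 μM NADPH, 2 min, NADPH loss monitored, in triplicate. Compared with vehicle and SCoR2−/− kidneys.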

[2] = molecular target: T1, Aldo-keto reductase family 1 member A1 (Homo sapiens, UniProt P14550); assay: Inhibition of C-terminal 6His-tagged human recombinant SCoR2 AKR1A1 expressed in Escherichia coli BL21-CodonPlus competent cells using SNO-CoA as substrate incubated for 2 mins in presence of NADPH
T1 sequence (P14550 whole entry): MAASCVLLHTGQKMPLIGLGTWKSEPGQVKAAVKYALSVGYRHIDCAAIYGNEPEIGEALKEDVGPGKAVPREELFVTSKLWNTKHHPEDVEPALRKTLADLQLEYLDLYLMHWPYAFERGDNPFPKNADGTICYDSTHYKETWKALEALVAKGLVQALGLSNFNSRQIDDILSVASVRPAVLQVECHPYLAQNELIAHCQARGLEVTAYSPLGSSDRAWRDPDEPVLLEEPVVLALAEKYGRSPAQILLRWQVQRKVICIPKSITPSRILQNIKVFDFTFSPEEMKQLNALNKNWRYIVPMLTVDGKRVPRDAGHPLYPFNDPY
Method in brief: (§2)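 Purified enzyme at 200 nM (SCoR2 with 100 μM SNO-CoA; AKR1B1 with 100 μM methylglyoxylate) in 50 mM phosphate pH 7.0 with serial inhibitor dilutions; started with 100 μM NADPH, 2 min. Rate from 340 nm decrease, normalized to 20 nM protein activity; IC50 fitted, n=3. Selectivity taken as AKR1B1/SCoR2 IC50 ratio.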

[3] = system: Mus musculus; assay: Protection against ischemia/reperfusion induced acute kidney injury in mouse assessed as reduction in sloughed debris in the tubular lumen at 120 mg/kg, ip pretreated for 18 hrs followed by kidney injury surgery and measured after 24 hrs by H and E staining based analysis; type: functional, organism-based; conditions: time 42.0 hrs
Method in brief: (§3)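 Mice dosed i.p. 120 mg/kg 18 h before I/R surgery, kidneys harvested 24 h later, H&E-stained. Tubular lysis, brush-border loss and luminal debris scored 0–2 over more than five fields per animal; n=5 mice per group, vehicle controls.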

[4] = Renal toxicity in mouse assessed as effect on anatomy of cortex at 120 mg/kg, ip treated for 18 hrs under basal conditions by H and E staining based analysis; type: organism-based; conditions: in vivo
Method in brief: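 Sham-operated mice given 120 mg/kg i.p. or vehicle; kidney cortex and medulla examined by H&E staining.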

[5] = system: Mus musculus; assay: Protection against ischemia/reperfusion induced acute kidney injury in mouse assessed as reduction in tubular lysis at 120 mg/kg, ip pretreated for 18 hrs followed by kidney injury surgery and measured after 24 hrs by H and E staining based analysis; type: functional, organism-based; conditions: time 42.0 hrs; method in brief: as §3
[6] = system: Mus musculus; assay: In vivo inhibition of SCoR2 in C57BL/6J mouse assessed as reduction in SNO-CoA metabolic activity in liver at 120 mg/kg body weight, ip administered as single dose into abdomen measured after 18 hrs; type: functional, organism-based; method in brief: as §1
[7] = system: Kidney; assay: Effect on SCoR2 protein expression in kidney of ischemia/reperfusion induced acute kidney injury mouse model at 120 mg/kg, ip pretreated for 18 hrs followed by kidney injury surgery and measured after 24 hrs by Western blot analysis; type: functional, organism-based; conditions: time 42.0 hrs
Method in brief: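 Mice given 120 mg/kg i.p. 18 h before I/R surgery; kidneys collected 24 h post-surgery. SCoR2 protein measured by western blot (4–20% gels, overnight primary antibody at 4°C, HRP secondary, ECL) and quantified; n=6, DMSO controls.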

[8] = system: Mus musculus; assay: In vivo inhibition of AKR1B1 in mouse assessed as reduction in methyl glyoxylate metabolic activity in kidneys at 120 mg/kg body weight, ip administered as single dose into abdomen measured after 18 hrs; type: functional, organism-based
[9] = molecular target: Aldo-keto reductase family 1 member B1 (Homo sapiens, UniProt P15121); assay: Inhibition of C-terminal 6His-tagged human recombinant AKR1B1 expressed in Escherichia coli BL21-CodonPlus competent cells using methyl glyoxylate as substrate incubated for 2 mins in presence of NADPH; method in brief: as §2
[10] = system: Mus musculus; assay: In vivo inhibition of SCoR2 in C57BL/6J mouse assessed as reduction in SNO-CoA metabolic activity in lung at 120 mg/kg body weight, ip administered as single dose into abdomen measured after 18 hrs; type: functional, organism-based; method in brief: as §1
[11] = system: Mus musculus; assay: Protection against ischemia/reperfusion induced acute kidney injury in mouse assessed as reduction in blood urea nitrogen level at 120 mg/kg, ip pretreated for 18 hrs followed by kidney injury surgery and measured after 24 hrs; type: functional, organism-based; conditions: time 42.0 hrs
Method in brief: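 Male mice (9–11 weeks, 25–28 g) given i.p. dose 18 h before ischemia–reperfusion AKI surgery under isoflurane; serum taken 24 h after reperfusion. Creatinine and BUN measured by a clinical laboratory; DMSO-treated controls.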

[12] = In vivo inhibition of SCoR2 in C57BL/6J mouse assessed as reduction in SNO-CoA metabolic activity in kidneys at 120 mg/kg body weight, ip administered as single dose into abdomen measured after 18 hrs relative to control; type: functional; method in brief: as §1
[13] = molecular target: T2, Aldo-keto reductase family 1 member A1 (Homo sapiens) (UniProt P14550); assay: Binding affinity to C-terminal 6His-tagged human recombinant SCoR2 AKR1A1 expressed in Escherichia coli BL21-CodonPlus competent cells assessed as thermal stability by measuring melting temperature at +/- 250 uM preincubated for 15 mins with NADPH followed by compound addition and measured after 30 mins by SYPRO orange dye based DSF analysis (reference value: 51.4 degreeC)
T2 sequence (whole entry): T1 sequence (P14550 whole entry)
Method in brief: (§4)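 5 μM protein with or without 250 μM NADPH or NADP⁺ and 250 μM inhibitor; cofactor preincubated 15 min, then inhibitor 30 min at room temperature. 10X SYPRO Orange added; temperature ramped 25–70°C in 0.3°C steps. DMSO-matched controls (1%); duplicates.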

[14] = molecular target: T2, Aldo-keto reductase family 1 member A1 (Homo sapiens); assay: Binding affinity to C-terminal 6His-tagged human recombinant SCoR2 AKR1A1 expressed in Escherichia coli BL21-CodonPlus competent cells assessed as melting temperature at +/- 250 uM incubated for 45 mins by SYPRO orange dye based DSF analysis (reference value: 48.3 degreeC); method in brief: as §4
[15] = species on record: Homo sapiens; assay: Selectivity index, ratio of IC50 for inhibition of human recombinant AKR1B1 expressed in Escherichia coli BL21-CodonPlus competent cells to IC50 for inhibition of human recombinant SCoR2 expressed in Escherichia coli BL21-CodonPlus competent cells; method in brief: as §2
[16] = system: Mus musculus; assay: Protection against ischemia/reperfusion induced acute kidney injury in mouse assessed as reduction in PKM2 activity in kidney at 120 mg/kg, ip pretreated for 18 hrs followed by kidney injury surgery and measured after 24 hrs by colorimetric pyruvate kinase activity assay; conditions: time 42.0 hrs
[17] = system: Mus musculus; assay: In vivo inhibition of SCoR2 in C57BL/6J mouse assessed as reduction in SNO-CoA metabolic activity in spleen at 120 mg/kg body weight, ip administered as single dose into abdomen measured after 18 hrs; type: functional, organism-based; method in brief: as §1
[18] = system: Mus musculus; assay: Protection against ischemia/reperfusion induced acute kidney injury in mouse assessed as reduction in loss of brush borders at 120 mg/kg, ip pretreated for 18 hrs followed by kidney injury surgery and measured after 24 hrs by H and E staining based analysis; type: functional, organism-based; conditions: time 42.0 hrs; method in brief: as §3

## O=C1NC(=O)C2(N1)c1ccccc1-c1ccc(C3CC3)cc12 (stereo not drawn)
[1]
  inhibition: inactive
[2]
  IC50: 93 nM
[3]
  Activity: Active
[4]
  Activity: Non-Toxic
[5]
  Activity: Active
[6]
  inhibition: Active
[7]
  Activity: inactive
[8]
  inhibition: inactive
[9]
  IC50: 903 nM
[10]
  inhibition: Active
[11]
  Activity: Active
[12]
  inhibition in vivo at 120 mg/kg: 80%
[13]
  Tm: 53.4 °C
[14]
  Tm: 46.6 °C
[15]
  Ratio IC50: 9.7
[16]
  Activity: Active
[17]
  inhibition: Active
[18]
  Activity: Active
